According to ChEMBL document CHEMBL3124806, “Imidazopyridine-fused [1,3]-diazepinones: synthesis and antiproliferative activity” (Eur J Med Chem, 2014):

Columns and labels:
Type in all cases: functional
PC-3 = assay: Cytotoxicity against human PC3 cells assessed as cell growth at 10 uM after 48 hrs by SRB assay relative to untreated control; conditions: PC-3, 48 h, read-out: Activity
In short: (§1)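 NCI-60 one-dose screen: each agent added at 10 µM, cultures incubated 48 h. Endpoint by sulforhodamine B protein-binding dye read spectrophotometrically; growth expressed as percent of untreated control cells.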

HCC 2998 = assay: Cytotoxicity against human HCC2998 cells assessed as cell growth at 10 uM after 48 hrs by SRB assay relative to untreated control; conditions: HCC 2998, 48 h, read-out: Activity
In short: (§2)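 NCI-60 panel screen at a single concentration of 10 μM with 48 h incubation. Cell density measured by sulforhodamine B protein-binding dye and read spectrophotometrically. Growth expressed as percent of untreated control cells.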

MDA-MB-231 = assay: Cytotoxicity against human MDA-MB-231 cells assessed as cell growth at 10 uM after 48 hrs by SRB assay relative to untreated control; conditions: MDA-MB-231, 48 h, read-out: Activity; in short: as §1
A549 = assay: Cytotoxicity against human A549 cells assessed as cell growth at 10 uM after 48 hrs by SRB assay relative to untreated control; conditions: A549, 48 h, read-out: Activity; in short: as §2
DU-145 = assay: Cytotoxicity against human DU145 cells assessed as cell growth at 10 uM after 48 hrs by SRB assay relative to untreated control; conditions: DU-145, 48 h, read-out: Activity; in short: as §2
T47D = assay: Cytotoxicity against human T47D cells assessed as cell growth at 10 uM after 48 hrs by SRB assay relative to untreated control; conditions: read-out: Activity
In short: (§3)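 NCI-60 single-dose screen. Compounds were added to the cultures at 10 μM and incubated for 48 h. The end point was sulforhodamine B protein staining read spectrophotometrically. Growth is reported as percent of untreated control cells.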

HOP-92 = assay: Cytotoxicity against human HOP92 cells assessed as cell growth at 10 uM after 48 hrs by SRB assay relative to untreated control; conditions: HOP-92, 48 h, read-out: Activity; in short: as §2
SK-MEL-5 = assay: Cytotoxicity against human SK-MEL-5 cells assessed as cell growth at 10 uM after 48 hrs by SRB assay relative to untreated control; conditions: SK-MEL-5, 48 h, read-out: Activity; in short: as §3
ACHN = assay: Cytotoxicity against human ACHN cells assessed as cell growth at 10 uM after 48 hrs by SRB assay relative to untreated control; conditions: read-out: Activity; in short: as §2
SN12C = assay: Cytotoxicity against human SN12C cells assessed as cell growth at 10 uM after 48 hrs by SRB assay relative to untreated control; conditions: read-out: Activity; in short: as §3
SW-620 = assay: Cytotoxicity against human SW620 cells assessed as cell growth at 10 uM after 48 hrs by SRB assay relative to untreated control; conditions: SW-620, 48 h, read-out: Activity; in short: as §3
U-251 = assay: Cytotoxicity against human U251 cells assessed as cell growth at 10 uM after 48 hrs by SRB assay relative to untreated control; conditions: U-251, 48 h, read-out: Activity; in short: as §3
KM12 = assay: Cytotoxicity against human KM12 cells assessed as cell growth at 10 uM after 48 hrs by SRB assay relative to untreated control; conditions: KM12, 48 h, read-out: Activity; in short: as §2
SF-268 = assay: Cytotoxicity against human SF268 cells assessed as cell growth at 10 uM after 48 hrs by SRB assay relative to untreated control; conditions: SF-268, 48 h, read-out: Activity; in short: as §1
[1] = Cytotoxicity against human UACC257 cells assessed as cell growth at 10 uM after 48 hrs by SRB assay relative to untreated control; conditions: UACC-257, 48 h, read-out: Activity; in short: as §3
HCT-116 = assay: Cytotoxicity against human HCT116 cells assessed as cell growth at 10 uM after 48 hrs by SRB assay relative to untreated control; conditions: HCT-116, 48 h, read-out: Activity; in short: as §2
IGROV-1 = assay: Cytotoxicity against human IGROV1 cells assessed as cell growth at 10 uM after 48 hrs by SRB assay relative to untreated control; conditions: IGROV-1, 48 h, read-out: Activity; in short: as §2
HOP-62 = assay: Cytotoxicity against human HOP62 cells assessed as cell growth at 10 uM after 48 hrs by SRB assay relative to untreated control; conditions: HOP-62, 48 h, read-out: Activity; in short: as §2
[2] = Cytotoxicity against human NCI-ADR-RES cells assessed as cell growth at 10 uM after 48 hrs by SRB assay relative to untreated control; conditions: read-out: Activity; in short: as §1
NCI-H522 = assay: Cytotoxicity against human NCI-H522 cells assessed as cell growth at 10 uM after 48 hrs by SRB assay relative to untreated control; conditions: NCI-H522, 48 h, read-out: Activity; in short: as §1
HCT-15 = assay: Cytotoxicity against human HCT15 cells assessed as cell growth at 10 uM after 48 hrs by SRB assay relative to untreated control; conditions: HCT-15, 48 h, read-out: Activity; in short: as §2
SK-OV-3 = assay: Cytotoxicity against human SKOV3 cells assessed as cell growth at 10 uM after 48 hrs by SRB assay relative to untreated control; conditions: SK-OV-3, 48 h, read-out: Activity; in short: as §3
NCI-H23 = assay: Cytotoxicity against human NCI-H23 cells assessed as cell growth at 10 uM after 48 hrs by SRB assay relative to untreated control; conditions: NCI-H23, 48 h, read-out: Activity; in short: as §1
HT-29 = assay: Cytotoxicity against human HT-29 cells assessed as cell growth at 10 uM after 48 hrs by SRB assay relative to untreated control; conditions: HT-29, 48 h, read-out: Activity; in short: as §2
CCRF-CEM = assay: Cytotoxicity against human CCRF-CEM cells assessed as cell growth at 10 uM after 48 hrs by SRB assay relative to untreated control; conditions: read-out: Activity; in short: as §2
786-0 = assay: Cytotoxicity against human […] cells assessed as cell growth at 10 uM after 48 hrs by SRB assay relative to untreated control; conditions: 786-0, 48 h, read-out: Activity; in short: as §2
M14 = assay: Cytotoxicity against human M14 cells assessed as cell growth at 10 uM after 48 hrs by SRB assay relative to untreated control; conditions: M14, 48 h, read-out: Activity; in short: as §2
Malme-3M = assay: Cytotoxicity against human MALME-3M cells assessed as cell growth at 10 uM after 48 hrs by SRB assay relative to untreated control; conditions: read-out: Activity; in short: as §2
SF-295 = assay: Cytotoxicity against human SF295 cells assessed as cell growth at 10 uM after 48 hrs by SRB assay relative to untreated control; conditions: SF-295, 48 h, read-out: Activity; in short: as §1
NCI-H226 = assay: Cytotoxicity against human NCI-H226 cells assessed as cell growth at 10 uM after 48 hrs by SRB assay relative to untreated control; conditions: NCI-H226, 48 h, read-out: Activity; in short: as §1
SK-MEL-2 = assay: Cytotoxicity against human SK-MEL-2 cells assessed as cell growth at 10 uM after 48 hrs by SRB assay relative to untreated control; conditions: SK-MEL-2, 48 h, read-out: Activity; in short: as §1
[3] = Cytotoxicity against human OVCAR4 cells assessed as cell growth at 10 uM after 48 hrs by SRB assay relative to untreated control; conditions: OVCAR-4, 48 h, read-out: Activity; in short: as §1

COc1ccc(C2=Nc3nc4ccccn4c3C(=O)[C@H](Cc3ccccc3)N2)cc1
growth at 10 µM (PC-3): 91.8%
growth at 10 µM (HCC 2998): 96.4%
growth at 10 µM (MDA-MB-231): 121%
growth at 10 µM (A549): 109%
growth at 10 µM (DU-145): 111%
growth at 10 µM (T47D): 98.8%
growth at 10 µM (HOP-92): 95.6%
growth at 10 µM (SK-MEL-5): 104%
growth at 10 µM (ACHN): 101%
growth at 10 µM (SN12C): 113%
growth at 10 µM (SW-620): 100%
growth at 10 µM (U-251): 95.3%
growth at 10 µM (KM12): 99.9%
growth at 10 µM (SF-268): 105%
growth at 10 µM [1]: 92.3%
growth at 10 µM (HCT-116): 88%
growth at 10 µM (IGROV-1): 107%
growth at 10 µM (HOP-62): 88.2%
growth at 10 µM [2]: 89.2%
growth at 10 µM (NCI-H522): 94.7%
growth at 10 µM (HCT-15): 101%
growth at 10 µM (SK-OV-3): 110%
growth at 10 µM (NCI-H23): 92%
growth at 10 µM (HT-29): 117%
growth at 10 µM (CCRF-CEM): 99.4%
growth at 10 µM (786-0): 101%
growth at 10 µM (M14): 98.3%
growth at 10 µM (Malme-3M): 97.6%
growth at 10 µM (SF-295): 92.5%
growth at 10 µM (NCI-H226): 98.6%
growth at 10 µM (SK-MEL-2): 106%
growth at 10 µM [3]: 112%

Cc1ccc(C2=Nc3nc4ccccn4c3C(=O)[C@H](Cc3ccccc3)N2)cc1
growth at 10 µM (PC-3): 80.7%
growth at 10 µM (HCC 2998): 106%
growth at 10 µM (MDA-MB-231): 93.7%
growth at 10 µM (A549): 94.9%
growth at 10 µM (DU-145): 117%
growth at 10 µM (T47D): 96.5%
growth at 10 µM (HOP-92): 88.3%
growth at 10 µM (SK-MEL-5): 86.5%
growth at 10 µM (ACHN): 92.1%
growth at 10 µM (SN12C): 104%
growth at 10 µM (SW-620): 102%
growth at 10 µM (U-251): 99.3%
growth at 10 µM (KM12): 92.9%
growth at 10 µM (SF-268): 97.4%
growth at 10 µM [1]: 91.1%
growth at 10 µM (HCT-116): 94.3%
growth at 10 µM (IGROV-1): 89.1%
growth at 10 µM (HOP-62): 75.9%
growth at 10 µM [2]: 87.1%
growth at 10 µM (NCI-H522): 98.1%
growth at 10 µM (HCT-15): 78%
growth at 10 µM (SK-OV-3): 109%
growth at 10 µM (NCI-H23): 82.5%
growth at 10 µM (HT-29): 114%
growth at 10 µM (CCRF-CEM): 103%
growth at 10 µM (786-0): 106%
growth at 10 µM (M14): 97.7%
growth at 10 µM (Malme-3M): 99.9%
growth at 10 µM (SF-295): 84%
growth at 10 µM (NCI-H226): 88.2%
growth at 10 µM (SK-MEL-2): 105%
growth at 10 µM [3]: 102%

C[C@@H]1NC(c2ccccc2)=Nc2nc3ccccn3c2C1=O
growth at 10 µM (PC-3): 82.5%
growth at 10 µM (HCC 2998): 90.9%
growth at 10 µM (MDA-MB-231): 89.8%
growth at 10 µM (A549): 103%
growth at 10 µM (DU-145): 116%
growth at 10 µM (T47D): 92.8%
growth at 10 µM (HOP-92): 75.5%
growth at 10 µM (SK-MEL-5): 99.2%
growth at 10 µM (ACHN): 97.5%
growth at 10 µM (SN12C): 112%
growth at 10 µM (SW-620): 93.5%
growth at 10 µM (U-251): 102%
growth at 10 µM (KM12): 98.9%
growth at 10 µM (SF-268): 103%
growth at 10 µM [1]: 121%
growth at 10 µM (HCT-116): 98.4%
growth at 10 µM (IGROV-1): 88.2%
growth at 10 µM (HOP-62): 102%
growth at 10 µM [2]: 97.4%
growth at 10 µM (NCI-H522): 95.4%
growth at 10 µM (HCT-15): 104%
growth at 10 µM (SK-OV-3): 101%
growth at 10 µM (NCI-H23): 91.9%
growth at 10 µM (HT-29): 113%
growth at 10 µM (CCRF-CEM): 104%
growth at 10 µM (786-0): 103%
growth at 10 µM (M14): 99.8%
growth at 10 µM (Malme-3M): 99.5%
growth at 10 µM (SF-295): 89%
growth at 10 µM (NCI-H226): 88%
growth at 10 µM (SK-MEL-2): 110%
growth at 10 µM [3]: 103%
